Results as given in PubChem BioAssay AID652011 (Sanford-Burnham Center for Chemical Genomics, 2013).
Several values for one entry are separate records, joined by “and”; a condition that tells them apart may be missing. Identical values can stand only once.

Each compound was assayed against Endothelial PAS domain-containing protein 1 (Homo sapiens) (UniProt Q99814) (assay: HIF-1a and HIF-2a reporter inhibitors, SAR follow-up, cell-based, luminescence, MIAPaCa-2, 786-0, panel (AID 652011)). Conditions: MIAPaCa-2/PANC HIF reporter, luciferase luminescence, desferoxamine, overnight, HIF2a PANC, run 1; at 99 µM (top of the series).
Endothelial PAS domain-containing protein 1 (Homo sapiens), sequence (Q99814 whole entry, looked up, the tested form may be a part): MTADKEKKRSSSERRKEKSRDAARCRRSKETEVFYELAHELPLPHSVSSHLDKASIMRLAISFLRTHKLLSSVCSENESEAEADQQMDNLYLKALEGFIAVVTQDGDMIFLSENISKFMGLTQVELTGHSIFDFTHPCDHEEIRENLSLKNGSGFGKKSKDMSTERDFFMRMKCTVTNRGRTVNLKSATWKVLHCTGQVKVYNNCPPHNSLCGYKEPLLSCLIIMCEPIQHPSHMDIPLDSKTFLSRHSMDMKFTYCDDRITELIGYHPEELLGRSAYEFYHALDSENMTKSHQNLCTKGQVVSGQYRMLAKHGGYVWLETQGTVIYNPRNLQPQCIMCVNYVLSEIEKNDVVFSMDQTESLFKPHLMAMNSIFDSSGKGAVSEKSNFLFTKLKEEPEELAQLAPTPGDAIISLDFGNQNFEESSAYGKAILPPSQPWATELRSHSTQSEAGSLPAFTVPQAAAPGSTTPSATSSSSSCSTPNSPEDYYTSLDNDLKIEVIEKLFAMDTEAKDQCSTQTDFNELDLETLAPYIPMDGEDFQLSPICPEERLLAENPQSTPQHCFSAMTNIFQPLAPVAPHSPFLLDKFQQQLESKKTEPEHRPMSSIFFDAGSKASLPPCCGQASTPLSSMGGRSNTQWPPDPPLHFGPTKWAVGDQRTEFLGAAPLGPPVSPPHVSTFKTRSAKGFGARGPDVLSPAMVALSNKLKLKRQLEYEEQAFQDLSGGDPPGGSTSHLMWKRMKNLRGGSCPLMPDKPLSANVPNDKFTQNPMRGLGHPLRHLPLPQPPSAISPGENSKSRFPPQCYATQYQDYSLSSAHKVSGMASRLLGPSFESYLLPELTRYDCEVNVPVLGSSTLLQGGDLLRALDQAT
Summary of the method: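 Probe or stimulus – desferoxamine stimulus · Times – overnight compound incubation at 37 °C, 10 min reagent · Doses – compounds from 10 mM and 0.3125 mM stocks, 1% DMSO final · Technique – luminescence, One-Glo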
In the case of `CCNC(=O)CCc1nc(-c2cccc(OC)c2)no1`, the inhibition is reported as 27.9%. `CC(C)NC(=O)CCc1nc(-c2ccc(C(C)(C)C)cc2)no1` gave an inhibition of 80.3%. In the case of `CN(C)C(=O)CCc1nc(-c2ccc(C(C)(C)C)cc2)no1`, the inhibition is reported as -71.1% and 11.2%. With `CC(C)(C)c1ccc(-c2noc(CCC(=O)O)n2)cc1` the inhibition was 119%. `CCCCc1ccc(-c2noc(CCC(=O)NC)n2)cc1` gave an inhibition of -53%. With `CCc1ccc(-c2noc(CCC(=O)NC(C)(C)C)n2)cc1` the inhibition was -42.9%. `CC(C)(C)c1ccc(-c2noc(CCC(=O)NC3CC3)n2)cc1` gave an inhibition of 53.7%. For `CC(C)(C)c1ccc(-c2noc(CCC(=O)Nc3ccccc3)n2)cc1`, the inhibition was 116%. In the case of `CNC(=O)CCc1nc(-c2ccc(C)cc2)no1`, the inhibition is reported as 40.9%. Work on `CC(C)(C)NC(=O)CCc1nc(-c2ccccc2)no1` yielded an inhibition of 35.7%.
